We go through one compound from ChEMBL document CHEMBL1154830, “A beta-carboline alkaloid from the Papua New Guinea marine sponge hyrtios reticulatus” (J Nat Prod, 2010).

One test concerns HCC 2998. Nature of the test: Cytotoxic activity against human HCC2998 cells after 96 hrs by luminescent cell viability assay. The class given is functional, cell-based. The conditions noted are these: HCC 2998, 96 h.
For the next test, the system named is NCI-H460. Nature of the test: Cytotoxic activity against human H460 cells after 96 hrs by luminescent cell viability assay. The class given is functional, cell-based. To be noted: NCI-H460, 96 h. The gist of the method:
(§1)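 Cells in 96-well plates grown without compound or with continuous exposure to 1.5–50,000 nM test compound for 96 h. Growth read by CellTiter-Glo luminescence. IC50 is the concentration giving 50% growth inhibition relative to untreated cells. Two separate replicate experiments.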

The subject of the next test is U-937. Nature of the test: Cytotoxic activity against human U937 cells after 96 hrs by luminescent cell viability assay. To be noted: U-937, 96 h. The test is classed as functional, cell-based.
For the next test, the system named is UACC-257. In words: Cytotoxic activity against human UACC257 cells after 96 hrs by luminescent cell viability assay. The test is classed as functional, cell-based. The conditions noted are these: UACC-257, 96 h.
Another test relates to BT-549. Nature of the test: Cytotoxic activity against human BT549 cells after 96 hrs by luminescent cell viability assay. The class given is functional, cell-based. The conditions noted are these: BT-549, 96 h. The gist of the method:
as §1

In a further test the test system is SR. Nature of the test: Cytotoxic activity against human SR cells after 96 hrs by luminescent cell viability assay. The test is classed as functional, cell-based.
The next test deals with OVCAR-5. Nature of the test: Cytotoxic activity against human OVCAR5 cells after 96 hrs by luminescent cell viability assay. The class given is functional, cell-based. To be noted: OVCAR-5, 96 h.
Test [1] concerns HeLa. In words: Cytotoxicity against human HeLa cells at 230 uM after 24 hrs. The test is classed as functional. The gist of the method: (§2)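 HeLa cells plated at 1500 cells/well and held overnight at 37 °C, 5% CO2, then compound pinned in. After 24 h, fixed in 4% formaldehyde for 20 min, permeabilized with 0.5% Triton X-100 in PBS for 10 min and blocked. Actin stained with rhodamine-phalloidin for 20 min and DNA with Hoechst 33342.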

The next test has as its system SF-539. In words: Cytotoxic activity against human SF539 cells after 96 hrs by luminescent cell viability assay. The test is classed as functional, cell-based. To be noted: SF-539, 96 h.
Test [2] relates to HeLa. Nature of the test: Cytotoxicity against human HeLa cells assessed as nuclear blebbing at 230 uM after 24 hrs by hoechst 33342 staining method. The class given is functional, cell-based. The method, boiled down:
as §2

A further test has as its system HT-29. Nature of the test: Cytotoxic activity against human HT-29 cells after 96 hrs by luminescent cell viability assay. The class given is functional, cell-based. To be noted: HT-29, 96 h. The gist of the method: as §1
Test [3] can be described thus: Cytotoxic activity against human H522-T1 cells after 96 hrs by luminescent cell viability assay. The test is classed as functional, cell-based. To be noted: H522-T1, 96 h.
The test system of a further test is MCF7. In words: Cytotoxic activity against human MCF7 cells after 96 hrs by luminescent cell viability assay. The test is classed as functional, cell-based. The conditions noted are these: MCF7, 96 h.
Another test deals with MDA-MB-435. Nature of the test: Cytotoxic activity against human MDA-MB-435 cells after 96 hrs by luminescent cell viability assay. To be noted: MDA-MB-435, 96 h. The test is classed as functional, cell-based.
Test [4] relates to HeLa. In words: Cytotoxicity against human HeLa cells assessed as disruption of cytoskeleton at 230 uM after 24 hrs by rhodamine-phalloidin staining method. The class given is functional, cell-based. The gist of the method:
as §2

For a further test, the system named is DU-145. In words: Cytotoxic activity against human DU145 cells after 96 hrs by luminescent cell viability assay. The class given is functional, cell-based. The conditions noted are these: DU-145, 96 h. The method, boiled down:
as §1

The structures appear in SMILES notation. Converted amounts (≈) assume the structure as drawn. The source made the active and inactive calls. The calls are words filed in the database; no cut-off is given here.

Consider `O=C(O)c1cc2c([nH]c3ccc(O)cc32)c(C(=O)c2c[nH]cn2)n1` [HYRTIOCARBOLIN], for which the IC50 (in general, the point on the concentration scale where inhibition reaches its midpoint) with HCC 2998 is over 50 µg/mL; in the test with NCI-H460 it was 17 µg/mL (≈ 52.7 µM); in the test on U-937, 1.5 µg/mL (≈ 4.65 µM); in the test on UACC-257, over 50 µg/mL; in the test on BT-549, 45 µg/mL (≈ 140 µM); in the test on SR, over 50 µg/mL. For the same compound, the IC50 in the test on OVCAR-5 is over 50 µg/mL; with SF-539 it was over 50 µg/mL; in the test with HT-29, over 50 µg/mL; in [3] it was 1.2 µg/mL (≈ 3.72 µM); with MCF7, over 50 µg/mL; in the test on MDA-MB-435, 3 µg/mL (≈ 9.31 µM). In the test with DU-145, this compound showed an IC50 of 34 µg/mL (≈ 105 µM). Besides, in the test with HeLa [1], the inhibition (as a rule, the share of the control response that was lost under treatment) at 230 µM came out at 57%. For the same compound, the outcome with HeLa [2] and in the test with HeLa [4] was Active.
